Data set [1] has as its system C. parvum. Put plainly: Host cell invasion assay. The following applies: HCT-8, 3 h; EDI048 and KDU731 20 µM, wiskostatin 11.3 µM. The class given is cell-based, Cryptosporidium parvum. A digest of the protocol:
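HCT-8 monolayers were 95–100% confluent. Compounds were added at twice the final concentration 1 h before infection with 50,000 primed oocysts per well. Plates were kept 3 h at 37 °C, 5% CO2, then washed with PBS-0.1% Tween 20, fixed in 4% PFA for 15 min at room temperature, permeabilized with 0.25% Triton X-100 and blocked in 4% BSA. Vacuoles were stained with fluorescein-VVL and nuclei with Hoechst, then imaged.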

The nature of data set [2]: Systemic exposure in the mouse efficacy studies. The class given is in vivo. The following applies: mouse efficacy study, 10 mg kg^−1 oral.
A short description of data set [3]: Cytotoxicity assay. The class given is cell-based, human. The note with it: human, HepG2 cells (ATCC CRL-10741), HepG2 CC50, 96 h.
The target of data set [4] is T1, CpPI(4)K (Cryptosporidium parvum, UniProt Q5CVD3).
T1 sequence (Q5CVD3 1-1114): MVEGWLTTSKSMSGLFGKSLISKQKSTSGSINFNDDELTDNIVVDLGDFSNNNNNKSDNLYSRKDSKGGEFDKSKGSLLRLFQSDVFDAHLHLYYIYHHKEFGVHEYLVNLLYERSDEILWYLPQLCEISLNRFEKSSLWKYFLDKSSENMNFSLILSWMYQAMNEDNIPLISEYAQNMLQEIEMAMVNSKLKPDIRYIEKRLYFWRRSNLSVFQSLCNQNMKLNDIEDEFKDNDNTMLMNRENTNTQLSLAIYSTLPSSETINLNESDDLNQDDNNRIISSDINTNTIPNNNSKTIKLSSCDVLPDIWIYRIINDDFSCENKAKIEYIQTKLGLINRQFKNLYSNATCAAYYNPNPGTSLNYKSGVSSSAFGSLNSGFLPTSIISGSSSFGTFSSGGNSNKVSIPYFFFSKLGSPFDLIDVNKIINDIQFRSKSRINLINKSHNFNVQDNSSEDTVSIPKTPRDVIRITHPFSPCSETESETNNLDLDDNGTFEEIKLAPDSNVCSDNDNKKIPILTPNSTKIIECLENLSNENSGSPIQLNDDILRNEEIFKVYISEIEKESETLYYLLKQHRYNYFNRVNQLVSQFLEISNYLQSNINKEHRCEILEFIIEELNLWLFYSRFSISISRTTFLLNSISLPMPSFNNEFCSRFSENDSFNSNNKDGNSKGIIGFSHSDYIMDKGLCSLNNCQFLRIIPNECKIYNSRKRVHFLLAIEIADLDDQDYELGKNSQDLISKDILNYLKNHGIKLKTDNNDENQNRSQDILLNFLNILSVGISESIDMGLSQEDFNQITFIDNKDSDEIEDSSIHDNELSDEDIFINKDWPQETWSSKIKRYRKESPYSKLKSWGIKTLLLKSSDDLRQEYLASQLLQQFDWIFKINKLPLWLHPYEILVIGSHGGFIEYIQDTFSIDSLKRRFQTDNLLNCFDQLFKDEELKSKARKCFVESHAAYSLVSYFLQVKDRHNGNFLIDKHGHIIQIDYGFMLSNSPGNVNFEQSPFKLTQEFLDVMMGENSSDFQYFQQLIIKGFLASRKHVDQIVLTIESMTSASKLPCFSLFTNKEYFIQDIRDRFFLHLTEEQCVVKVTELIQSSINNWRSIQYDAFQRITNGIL
Put plainly: PI. In kind it is biochemical, C. parvum. The following applies: CpPI(4)K IC50, 3 μM ATP. A digest of the protocol: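 Enzyme was pre-incubated with compound for 5 min at room temperature. The reaction was started with substrate mix at twice final strength (PI, ATP, Tris-HCl pH 7.5, DTT, 0.05% Triton X-100, MnCl2) and run 50 min at room temperature. ADP was measured by ADP-Glo luminescence. IC50s came from in-plate duplicate 10-point 3-fold dilutions, with DMSO and reference-inhibitor controls. The C. parvum enzymes (wild type and mutants) were full-length proteins expressed from baculovirus in Sf21 cells.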

Data set [5] in a line: Stability in intestinal S9 fraction. In kind it is in vitro ADME. The note with it: mouse. A digest of the protocol: (§1)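 Test compound added to intestinal S9 fraction of each species to start the reaction. Incubated in a shaking water bath at 37 °C, with samples taken at sequential timepoints. Samples quenched with ice-cold acetonitrile and analysed by LC-MS/MS. Half-life calculated from the rate of parent compound depletion.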

Data set [6] in a line: Stability in intestinal S9 fraction. The note with it: human. In kind it is in vitro ADME. The gist of the method: as §1
Data set [7] can be described thus: Hepatocytes metabolic stability. In kind it is in vitro ADME. The note with it: mouse. A digest of the protocol:
(§2)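 Test compound was incubated with liver microsomes or hepatocytes of each species, and parent depletion was quantified by LC-MS/MS. From this, in vitro half-life and intrinsic clearance were derived, along with predicted metabolic clearance and hepatic extraction ratio.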

Data set [8] can be described thus: High-throughput equilibrium solubility. In kind it is physicochemical. The following applies: thermodynamic from solid. A digest of the protocol:
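Equilibrium solubility was measured by a miniaturized shake-flask method with HPLC quantification.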

The test system of data set [9] is C. parvum. Put plainly: Mouse efficacy study. In kind it is in vivo, C57BL/6 IFN-γ-knockout mice. The following applies: oral 10 mg kg^−1, 5 days; nitazoxanide 100 mg kg^−1.
In data set [10] the target is HsPI(4)K (Homo sapiens, UniProt Q9UBF8). Put plainly: PI. The note with it: HsPI(4)K IC50, 3 μM ATP. In kind it is biochemical.
HsPI(4)K, sequence (Q9UBF8 523-816 limits assumed): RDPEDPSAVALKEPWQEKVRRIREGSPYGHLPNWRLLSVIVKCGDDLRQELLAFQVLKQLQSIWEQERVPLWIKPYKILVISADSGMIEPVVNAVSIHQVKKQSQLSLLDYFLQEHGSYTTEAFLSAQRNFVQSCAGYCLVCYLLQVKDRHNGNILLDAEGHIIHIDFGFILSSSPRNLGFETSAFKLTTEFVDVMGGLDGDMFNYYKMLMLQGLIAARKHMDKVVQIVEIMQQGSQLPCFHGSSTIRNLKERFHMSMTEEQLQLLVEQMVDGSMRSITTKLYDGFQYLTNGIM
Data set [11] is described as follows: Hepatocytes metabolic stability. In kind it is in vitro ADME. The following applies: human. A digest of the protocol:
as §2

Data set [12] is described as follows: Plasma stability. The note with it: human. The class given is in vitro ADME. The gist of the method: (§3)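 Test compound was added to plasma and incubated at 37 °C in a shaking water bath, with samples taken at sequential timepoints. Samples were quenched with ice-cold acetonitrile and analysed by LC-MS/MS, and half-life was calculated from the depletion rate.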

Data set [13] deals with C. parvum. Kind of data set: Cytopathic effect. In kind it is cell-based, Cryptosporidium parvum. The note with it: read-out: Cp CPE EC50; C. parvum, HCT-8, 48 h. The gist of the method:
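HCT-8 cells were grown at 37 °C, 5% CO2 in RPMI-1640 with 10% heat-inactivated FBS. Oocysts were excysted in 10 mM HCl/HBSS for 10 min at 37 °C, then in 2 mM sodium taurocholate in L-15/UltraCULTURE medium for 5 min. Infected cells were seeded onto pre-spotted compound (10-point, 3-fold dilution; DMSO and reference-inhibitor controls) and incubated 48 h. Cells were then lysed for a viability read-out, and concentration-response curves were fitted.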

A short description of data set [14]: Plasma stability. The class given is in vitro ADME. The note with it: mouse. The gist of the method:
as §3

Data set [15] concerns C. parvum. Put plainly: Washout assay, nanoluciferase-expressing C. parvum. In kind it is cell-based, Cryptosporidium parvum. The note with it: regardless of the stage of drug exposure. A digest of the protocol: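 HCT-8 cells were grown to ~90% confluence, then infected with 400 nanoluciferase-expressing oocysts per well. Before infection, oocysts were primed for excystation with 10 mM HCl in water (10 min, 37 °C), then 2 mM sodium taurocholate in DPBS with Ca/Mg (10 min, 16 °C). Luminescence was read over time. RLU taken soon after infection served as day 0 and was used to normalize each timepoint.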

In data set [16] the test system is C. parvum. Put plainly: Time-kill assay, nanoluciferase-expressing C. parvum. The class given is cell-based, Cryptosporidium parvum.

The structures appear in SMILES notation. ≈ marks a conversion by molar mass, not a printed value.

Regarding `CN(C)C[C@H](O)Cn1c2ccc(Br)cc2c2cc(Br)ccc21` (racemic) [wiskostatin, reference compound], the sporozoite invasion result in data set [1] was “prevented sporozoite invasion and formation of trophozoites”.
Turning to `CNC(=O)c1ccc(-c2cnn3ccc(C(=O)N(CCC(=O)OCC(=O)N(C)C)c4ccc(Cl)cc4)cc23)cc1` [Compound 3, 2-(dimethylamino)-2-oxoethyl 3-(N-(4-chlorophenyl)-3-(4-(methylcarbamoyl)phenyl)pyrazolo[1,5-a]pyridine-5-carboxamido)propanoate], the “AUC (time 0 to last timepoint)” value in data set [2] is listed as “<LLOQ^f”. Further, the Cmax entry in [2] was “<LLOQ^f”. This compound also had a CC50 at 96 h in [3] of 38.2 µM. The IC50 amounted to 0.005 µM in [4] and 1.03 ± 0.485 µM in [10]. Moreover, the half-life is 9.2 min in [5], 45 min in [6] and below 2.8 min in data set [7] (hepatocytes). Besides, the “Hepatocytes ER” value in data set [7] worked out at 93%. The solubility in [8] (FaSSIF) turned out to be 355 µM (≈ 200 µg/mL); in data set [8] (pH 6.8, aqueous buffer), 11 µM (≈ 6.18 µg/mL). Further, the “efficacy in the mouse model” value in [9] is “inactive in vitro and in vivo”.
Take `CNC(=O)c1ccc(-c2cnn3ccc(C(=O)N(C[C@H]4CCC(=O)O4)c4ccc(OC(F)(F)F)cc4)cc23)cc1` [Compound 4, (R)-3-(4-(methylcarbamoyl)phenyl)-N-((5-oxotetrahydrofuran-2-yl)methyl)-N-(4-(trifluoromethoxy)phenyl)pyrazolo[1,5-a]pyridine-5-carboxamide]: the midpoint of cytotoxicity in [3], the CC50 at 96 h, lay at 32.2 µM. In addition, the half-inhibitory concentration (IC50) worked out at 0.018 ± 0.011 µM in data set [4] and 1.38 ± 0.13 µM in data set [10]. Further, the half-life in [5] was 96 min; in data set [11] (hepatocytes), 4.8 min; in data set [6], 215 min; in data set [12], above 120 min; in [14], below 5 min. Moreover, the “Hepatocytes ER” value in data set [11] is reported as 95%. Further, the solubility in [8] (pH 6.8, aqueous buffer) worked out at 37 µM (≈ 20.4 µg/mL). For the same compound, in data set [9], the “efficacy in the mouse model” value is listed as “poor in vivo efficacy”. Also, the EC50 in data set [13] was found to be 0.349 ± 0.181 µM.
In [3], `CC(=O)Oc1ccccc1C(=O)Nc1ncc([N+](=O)[O-])s1` [NTZ, Nitazoxanide, reference compound] had a CC50 at 96 h of 34.9 µM. For the same compound, the results for the IC50 in data set [4] and in [10] were above 10 µM and above 30 µM, respectively. Moreover, in [15], the “washout: cidal activity” value is “not cidal”. The “efficacy in the mouse model” value in [9] was “not efficacious”. Besides, the parasiticidal or parasitistatic entry in data set [16] is “static”.

One may read the CC50 as the concentration at which the toxic effect on the cells reaches its halfway point. As usually defined, the IC50 is the concentration that inhibits the measured activity by half. Read a low IC50 as greater potency in that assay. In general, half-life refers to the time needed for the level to fall by half in the phase considered. In general, solubility refers to the concentration that dissolves in the medium under given conditions. In general, EC50 refers to the concentration that produces a half-maximal response.

(Values after paper PMC11522000 (Nature Microbiology, 2024).)
